# Screening data: PubChem BioAssay, several laboratories
# Most compounds without a hit are left out; they make up all but 6.1% or so of the library.
# WT yeast gro inh – growth inhibition of WT yeast, mitochondrial fusion screen; mitochondrial fusion phenotypic screen, WT strain; inhibition, % at 10 µM; 2.1% of 190,000 active; AID 1362; in the data active = inhibition above about 58%; tested in S. cerevisiae
# Measles CPE – protection of cells from measles virus; AID 841; Measles virus-infected cells, CPE protection, absorbance; 1.5% of 140,000 active; protection (pct of control), % at 4 µM; in the data active = protection mostly above about 24%, no sharp cut-off; inactive = mostly below about 26%
# BB579 growth dn – chemicals that inhibit yeast BB579 growth in restrictive medium (lifespan-shortening candidates); 0.51% of 140,000 active; inhibition, % at 10 µM; S. cerevisiae BB579 growth, OD615, 48 h;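 active = inhibition above a set limit, 3 SD over the mean compound inhibition, cut at about 44% in these data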
#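 Test system: Saccharomyces cerevisiae DeaD strain BB579, replicative lifespan model yeast | Buffer or medium: Restrictive CSMM-D medium | Doses: One dose, 10 µM compound with 0.25% DMSO | Incubation: 48 h exposure, 30 °C | Detection: Culture absorbance at 615 nm | Control set: Amphotericin B at 10 µg/mL as positive control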
# RAM inhibit – blocks the yeast RAM network; inhibition, % at 50 µM; 1.8% of 190,000 active; AID 868; S. cerevisiae dse1pr::URA3 reporter, 5-FOA growth OD615, 2 d; analog-sensitive cbk1-as2 kinase mutant strain;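 active = inhibition above a set limit, 3 SD over mean compound inhibition, cut at about 8.4% in these data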;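 also: 0% = DMSO-only wells with no growth and 100% = 10 µM 1-NA-PP1 full growth; inhibition rescues growth on 5-FOA so higher OD means more RAM inhibition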
# Yeast lifespan up – extends the lifespan of yeast | inhibition of the nicotinamide effect, % at 10 µM | S. cerevisiae growth with nicotinamide, OD615; deaD strain in restrictive glucose medium | 0.68% of 130,000 active | AID 775;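 active = inhibition above a set limit, placed 3 SD over the median of all compounds, cut at about 26% in these data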;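 also: 0% = nicotinamide-treated wells and 100% = cells grown without nicotinamide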
#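 Test system: DeaD-strain S. cerevisiae / Buffer or medium: restrictive glucose medium / Also added: nicotinamide 1.5 mM / Doses: one concentration, 10 µM, DMSO 0.25% / Schedule: 48 h at 30 °C / Signal: OD615 measurement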
# hDAT+cocaine – modulates human dopamine transporter uptake under cocaine; B-score at 10 µM; 1.3% of 110,000 active; AID 449768; LLC-PK1 hDAT cells, [14C]-dopamine uptake with cocaine IC80; actives deviate in either direction;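 active = Z score or B-score, a plate-position-corrected score, falls beyond the plate's 99.7% confidence bounds, in either direction; inactive = both scores lie inside the 99.7% bounds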;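 also: scored against the spread of the other compound wells on the same plate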
# Target sequence (Q01959 whole entry, looked up): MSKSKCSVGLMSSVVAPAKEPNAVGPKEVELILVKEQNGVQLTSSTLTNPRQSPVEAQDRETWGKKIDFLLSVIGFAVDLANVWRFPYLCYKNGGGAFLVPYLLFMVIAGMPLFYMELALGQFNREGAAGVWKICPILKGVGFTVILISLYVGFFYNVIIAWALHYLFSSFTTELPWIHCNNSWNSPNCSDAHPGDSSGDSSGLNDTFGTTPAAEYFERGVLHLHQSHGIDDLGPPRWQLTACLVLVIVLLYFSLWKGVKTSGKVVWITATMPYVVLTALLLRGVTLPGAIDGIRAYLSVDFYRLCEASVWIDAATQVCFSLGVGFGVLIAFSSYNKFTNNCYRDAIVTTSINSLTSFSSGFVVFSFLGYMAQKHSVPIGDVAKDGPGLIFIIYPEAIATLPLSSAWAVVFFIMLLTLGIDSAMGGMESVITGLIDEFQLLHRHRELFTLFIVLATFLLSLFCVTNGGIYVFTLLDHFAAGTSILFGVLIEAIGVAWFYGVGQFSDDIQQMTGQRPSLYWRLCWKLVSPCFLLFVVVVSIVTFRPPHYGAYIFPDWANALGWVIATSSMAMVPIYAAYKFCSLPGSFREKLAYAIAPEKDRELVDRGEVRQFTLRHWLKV
# * marks the source's active call; other numbers are inactive results; nt = not tested or not shown.
SMILES,WT yeast gro inh,Measles CPE,BB579 growth dn,RAM inhibit,Yeast lifespan up,hDAT+cocaine
Cn1nnc(NC(=O)COc2ccc(C3CCCCC3)cc2)n1,-3,8,-7,-2,-33,-0.2
CCCn1c(=O)c(C(=O)N/N=C/c2ccccc2F)c(O)c2ccccc21,0,nt,nt,3,nt,nt
Clc1ccccc1CN1CCN(/N=C/c2ccncc2)CC1,41,nt,nt,2,nt,nt
CCN(c1ccccc1)S(=O)(=O)c1ccc(Cl)c(NC(=O)Nc2ccc(Cl)cc2C#N)c1,56,7,-46,4,4,nt
CC(C)(C)c1ccc(OCc2nnc(SCC(N)=O)n2N)cc1,0,nt,nt,1,nt,nt
COc1ccc(CNC(=O)c2c(O)c3ccccc3n(C)c2=O)cc1OC,-11,29,-72,7,0,-0.99
C=CCNC(=S)Nc1cccc(N)c1,6,nt,nt,2,nt,nt
CCOC(=O)c1cnc(SC)nc1Nc1cccc2ccccc12,-2,13,-2,7,nt,-0.54
COc1ccc(CNC(=O)C(C)NC(=O)c2cc3ccccc3o2)cc1 (stereo unspecified),9,25,-10,3,-10,-1.7*
O=C(O)c1cc2c(ccc3ccccc32)oc1=O,6,6,67*,-1,-11,-0.51
O=C(CN1CCOCC1)Nc1ccccc1Cl,7,60*,-10,-1,-15,-1.1
N/C(Cc1ccc(Cl)c(Cl)c1)=N\OC(=O)c1cccs1,-13,9,66*,0,-12,0.85
COc1ccc(C2C(C(=O)OC(C)C)=C(C)N=c3s/c(=C\c4cccs4)c(=O)n32)cc1 (stereo unspecified),3,45*,-50,2,-9,-0.13
C=CCSc1nc2ccccc2n1S(=O)(=O)c1ccc(Cl)cc1,18,1,3,3,nt,-0.083
CN1CCN(C(=O)C2=C[C@@H](C3CC3)C[C@@H](OCc3ccc(CO)cc3)O2)CC1,1,nt,nt,-2,nt,-0.8
COc1cccc(CNS(=O)(=O)c2ccc(S(=O)(=O)N3CCCC3)cc2)c1,2,nt,nt,3,nt,nt
COC(=O)CN1C(c2ccc(Cl)cc2)=Nc2ccc(Cl)cc2C1c1ccccc1 (stereo unspecified),82*,17,-16,0,1,nt
COc1ccc(-c2nc3ccccc3c(=O)n2N)cc1,9,3,-4,1,-22,0.63
O=C(Nc1ccon1)c1cccc(S(=O)(=O)N2CCCC2)c1,-20,6,-23,0,-6,0.58
O=C(Nc1nnc(C(F)(F)F)s1)c1ccc(Br)s1,63*,nt,nt,3,nt,nt
CCn1c(Sc2ccc([N+](=O)[O-])cn2)nnc1-c1ccco1,2,nt,nt,-1,nt,nt
CC1(c2ccc([N+](=O)[O-])cc2)CC(C)(C)N(C(=O)c2ccccc2)c2ccccc21 (stereo unspecified),77*,6,-35,1,2,nt
CCOC(=O)C1CCN(C(=O)c2sc3ncnc(N4CCC(C)CC4)c3c2C)CC1,22,19,-14,-1,nt,2.5*
CC(C)(C)c1ccc(OCCNC(=S)Nc2ccccc2)cc1,82*,nt,nt,5,nt,nt
COc1cccc(C(=O)NNC(=S)NC2CCCCC2)c1,1,25*,-10,1,-3,nt
SMILES,WT yeast gro inh,Measles CPE,BB579 growth dn,RAM inhibit,Yeast lifespan up,hDAT+cocaine
C=CCN1C(=O)/C(=C2/C(=O)N(CC(=O)O)c3ccccc32)S/C1=N/c1nccs1,13,4,-3,0,-7,nt
CC(Cl)C(=O)NC(=O)NC12CC3CC(CC(C3)C1)C2 (stereo unspecified),-8,23,-19,1,22,nt
COc1ccccc1CNc1nc2nc(C)c(C)c(=O)n2[nH]1,79*,20,-30,2,-26,-0.97
Cc1cc(SCC(=O)OCC(=O)NC(C)c2ccccc2)c(C)cc1Br (stereo unspecified),13,3,-3,10*,1,nt
O=C(c1cccc(C(F)(F)F)c1)N1CCOC12CCN(c1ncc(C(F)(F)F)cc1Cl)CC2,2,13,-38,5,-5,-0.5
O=C(c1ccccc1Cl)N(Cc1ccc(Br)cc1)N1C(=O)CCCC1=O,3,nt,nt,1,nt,nt
OC(COc1ccc(CNCCc2ccccc2F)cc1)CN1CCCCC1 (stereo unspecified),2,nt,nt,0,nt,nt
COc1cc(C(=O)NCC(=O)OCCN2C(=O)c3ccccc3C2=O)cc(OC)c1OC,8,nt,nt,1,nt,nt
COc1cc(NC(C)=O)c2ncccc2c1[N+](=O)[O-],-12,6,14,2,-5,nt
COc1ccc(C(=O)NC(=S)NNC(=O)c2cnccn2)cc1,-4,2,81*,6,2,nt
Cc1ccc(-c2nn[nH]n2)cc1,-16,8,-7,-1,-3,-8.2*
COCCCN(C(=S)Nc1cc(Cl)cc(Cl)c1)C(C)c1ccncc1 (stereo unspecified),21,17,-36,0,41*,nt
COc1ccc(NC(=S)N(CCN2CCOCC2)Cc2cc3cc4c(cc3[nH]c2=O)OCCO4)cc1,18,nt,nt,1,nt,nt
CCOc1cc(S(=O)(=O)n2cc(-c3ccc(F)cc3)c(N)n2)cc(OCC)c1OCC,19,5,-17,9.0*,-5,0.77
Nc1c(-c2ccccc2)cnn1-c1cccc([N+](=O)[O-])c1,-14,25,-23,-1,-10,-0.022
O=[N+]([O-])c1ccccc1-c1ccc(C(=S)N2CCCC2)o1,15,nt,nt,2,nt,nt
O=C(CSc1nc2ccccc2[nH]1)Nc1nc(-c2cccc(Br)c2)cs1,88*,16,-41,2,-10,nt
CC(C)Cn1c2c(c(O)c(C(=O)Nc3nccs3)c1=O)CCCC2,35,9,-20,3,-6,nt
O=C(c1cccc(Br)c1)N1CCN(C(=O)c2cccc(Br)c2)CC1,12,4,-19,4,nt,2.2*
O=C(O)c1ccc2c3c(ncnc13)-c1ccccc1C2=O,-11,28,96*,-1,-10,nt
CCCCNC(=S)N(C)/N=C/c1ccc(F)cc1,44,13,11,2,-6,nt
COc1ccc(C(=O)Oc2cc(/C=N/NC(N)=S)ccc2OC)cc1,55,4,-31,2,-12,-0.51
O=[N+]([O-])c1cc(/C=N/O)ccc1SCc1ccccc1,10,75*,-28,4,-8,0.69
CN(C)CCCN(C(=O)c1ccc2c(c1)CCCC2)c1nc2ccc(F)cc2s1,87*,9,-24,0,6,nt
Cc1cccc(NC(=S)N=Nc2c(O)[nH]c3ccccc23)c1,59*,12,-37,5,-2,nt
Cc1cccc(NC(=O)COc2ccc(/C=N\n3cnnc3)cc2)c1,1,6,-18,0,-1,nt
CCCNC(=O)c1onc(CSc2ccc(F)cc2)c1C(=O)NCCC,nt,nt,nt,nt,nt,0.08
S=C(Nc1ccc(Oc2ccccc2)cc1)NC1CCCC1,62*,19,20,3,-5,nt
